In article PMC2955813 (Cancer prevention research (Philadelphia, Pa.), 2010):
One block for each compound: values may come before it.

What was measured:
[1] = system: cGMP hydrolysis in HT-29 cell lysate; assay: IMAP fluorescence polarization PDE assay, cGMP hydrolysis in HT-29 lysate; assay type: biochemical, human; settings: HT-29 cell lysates; concentration not given
How it was run: (§1)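 HT-29 or FHC cells were lysed in ice-cold 20 mM Tris-acetate, 5 mM Mg acetate, 1 mM EGTA, 0.8% Triton X-100, 50 mM NaF, protease inhibitors, pH 7.4. Lysates were cleared at 10,000g, 10 min, 4°C, and protein measured by BCA. PDE activity was read by IMAP fluorescence polarization, with Fl-cAMP and TAMRA-cGMP as substrates so cAMP and cGMP hydrolysis were measured together.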

[2] = system: HT-29, SW480, and HCT116 human colon cancer cell lines; assay: Cell Titer Glo growth assay, colon tumor cell lines; assay type: cell-based; settings: for effect on colon tumor cell growth: PDE isozyme specific inhibitors; for IC50: Homo sapiens, 72 h, read-out: growth inhibition IC50, range over cell lines; for HT-29 growth inhibition: NSAID panel
[3] = system: intracellular cGMP levels in colon tumor cells; settings: cited from earlier work
[4] = system: cGMP PDE in HT-29 human colon tumor cell lysates; assay: cGMP PDE scintillation proximity assay in HT-29 lysate; assay type: biochemical; settings: HT-29 cell lysates; for IC50: read-out: IC50 cGMP PDE, scintillation proximity assay; for effect on cGMP PDE activity: NSAID panel
How it was run: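 The reaction was stopped with scintillation proximity beads that bind the labeled product, then counted.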

[5] = system: cGMP PDE activity in lysates from HT-29 tumors established in athymic mice; assay: cGMP PDE in HT-29 tumor homogenates versus normal rat colonic mucosa; assay type: biochemical, human; settings: HT-29 tumor lysate vs normal rat colonic mucosa lysate
[6] = system: cyclinD1 and survivin expression in SW480 cells; assay: Western blot of cyclin D1 and survivin; assay type: cell-based, human; settings: time-dependent
How it was run: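 SW480 lysate (ice-cold Tris-acetate/Triton X-100/NaF buffer, pH 7.4, cleared at 10,000g, 4°C) was loaded at 30 μg protein per lane. Proteins were separated by 12% SDS-PAGE and transferred to nitrocellulose, blocked with 5% BSA in TBS/0.05% Tween-20, and probed for cyclin D1 and survivin, with β-actin as loading control.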

[7] = system: cAMP hydrolysis in HT-29 cell lysate; assay: IMAP fluorescence polarization PDE assay, cAMP hydrolysis in HT-29 lysate; assay type: biochemical, human
[8] = system: Tcf/Lef-mediated transcription in HT-29, HCT-116, and SW480 colon cancer cells; assay: TOPFlash luciferase reporter assay; assay type: cell-based, human; settings: HT-29, HCT-116, SW480, 24 hours
How it was run: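 Cells were transiently co-transfected with the TOPFlash luciferase construct and a β-galactosidase expression vector, then treated for 24 h. After lysis, luciferase and β-galactosidase activities were measured, and luciferase was normalized to β-galactosidase.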

recombinant PDE2 = recombinant PDE2 (Homo sapiens, UniProt O00408); assay: Recombinant PDE2 inhibition; assay type: biochemical; settings: recombinant isozyme, cAMP as substrate; data not shown
Chain of recombinant PDE2 (O00408 whole entry): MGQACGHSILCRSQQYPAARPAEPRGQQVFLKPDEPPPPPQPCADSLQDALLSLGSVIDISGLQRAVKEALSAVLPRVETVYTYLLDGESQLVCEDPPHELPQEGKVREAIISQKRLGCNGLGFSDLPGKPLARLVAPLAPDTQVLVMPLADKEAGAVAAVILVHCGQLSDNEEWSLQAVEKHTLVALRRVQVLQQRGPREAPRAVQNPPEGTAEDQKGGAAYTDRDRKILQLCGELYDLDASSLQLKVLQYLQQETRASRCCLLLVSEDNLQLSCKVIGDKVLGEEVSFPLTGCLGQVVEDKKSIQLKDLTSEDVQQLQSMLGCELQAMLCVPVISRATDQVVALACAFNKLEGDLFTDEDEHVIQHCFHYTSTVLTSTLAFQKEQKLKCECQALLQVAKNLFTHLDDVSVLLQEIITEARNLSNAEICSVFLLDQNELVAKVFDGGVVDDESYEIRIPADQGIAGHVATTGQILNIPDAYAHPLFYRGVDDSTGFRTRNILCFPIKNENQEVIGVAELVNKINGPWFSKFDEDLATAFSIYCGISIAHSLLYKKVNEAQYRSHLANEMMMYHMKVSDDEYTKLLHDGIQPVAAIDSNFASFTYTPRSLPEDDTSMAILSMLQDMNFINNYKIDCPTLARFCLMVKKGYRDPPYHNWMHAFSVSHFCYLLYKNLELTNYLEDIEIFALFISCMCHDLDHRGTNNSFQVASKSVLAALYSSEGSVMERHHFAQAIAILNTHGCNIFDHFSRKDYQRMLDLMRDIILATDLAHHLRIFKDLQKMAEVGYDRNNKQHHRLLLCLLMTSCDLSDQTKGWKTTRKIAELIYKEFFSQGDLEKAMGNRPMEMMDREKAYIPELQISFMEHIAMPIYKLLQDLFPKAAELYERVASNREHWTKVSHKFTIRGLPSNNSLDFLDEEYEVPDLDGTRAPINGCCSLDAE

recombinant PDE3 = assay: Recombinant PDE3 inhibition; assay type: biochemical; settings: recombinant isozyme, cAMP as substrate; data not shown
cGMP PDE in FHC lysates = assay: IMAP fluorescence polarization PDE assay, cGMP hydrolysis in FHC lysate; assay type: biochemical, human; settings: FHC lysate compared with HT-29 lysate
How it was run: as §1

HT-29 cells = assay: 3H-thymidine incorporation proliferation assay; assay type: cell-based, human; settings: read-out: IC50 Proliferation, 72 hours, tritiated thymidine assay
How it was run: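 HT-29 cells (>95% viable by trypan blue) were treated for 72 h in total. 1 μCi ³H-thymidine was added at 56 h and incubation continued 16 h at 37°C. DNA was harvested onto filters and uptake counted by scintillation.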

[9] = Plasma levels of sulindac and metabolites; assay type: in vivo; settings: for concentration at 6 h: mouse, plasma, po, 50 mg/kg
Purified ovine COX-1 = target: T1, Purified ovine COX-1 (Ovis aries, UniProt P05979); assay: COX-1 inhibition, purified enzyme; assay type: biochemical; settings: read-out: IC50 COX-1
T1 sequence (P05979 25-600): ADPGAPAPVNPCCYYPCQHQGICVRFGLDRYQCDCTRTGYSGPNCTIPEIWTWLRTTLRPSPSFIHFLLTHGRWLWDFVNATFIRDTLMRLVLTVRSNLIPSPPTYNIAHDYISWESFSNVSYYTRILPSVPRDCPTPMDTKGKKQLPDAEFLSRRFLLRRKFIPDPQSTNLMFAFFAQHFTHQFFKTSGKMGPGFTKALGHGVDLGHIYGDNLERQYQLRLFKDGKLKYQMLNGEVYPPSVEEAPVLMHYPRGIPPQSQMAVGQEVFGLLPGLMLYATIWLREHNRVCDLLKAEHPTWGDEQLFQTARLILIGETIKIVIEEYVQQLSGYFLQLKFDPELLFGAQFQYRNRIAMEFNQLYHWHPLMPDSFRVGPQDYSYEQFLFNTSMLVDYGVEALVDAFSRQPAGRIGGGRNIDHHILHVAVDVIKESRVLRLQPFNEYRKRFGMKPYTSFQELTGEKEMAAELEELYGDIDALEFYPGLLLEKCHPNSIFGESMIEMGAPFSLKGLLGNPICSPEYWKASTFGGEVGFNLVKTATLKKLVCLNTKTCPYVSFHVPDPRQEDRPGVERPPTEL

[10] = system: human HT-29 colon tumor xenograft; assay: HT-29 colon tumor xenograft efficacy; assay type: in vivo, male NCr-nu/nu athymic mice; settings: 50 mg/kg once daily oral gavage
How it was run: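 Male NCr-nu/nu mice, 5–6 weeks old, were implanted subcutaneously with HT-29 tumor fragments; 10 mice per group, vehicle-treated control. Dosing started at tumor size 75–200 mg: 50 mg/kg oral gavage once daily for 40 days, as a suspension in 0.5% CMC, 0.25% Tween 80 in water. Tumor dimensions and body weight were measured twice weekly; mortality checked daily.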

Purified ovine COX-2 = target: T2, Purified ovine COX-2 (Ovis aries, UniProt P79208); assay: COX-2 inhibition, purified enzyme; assay type: biochemical; settings: read-out: IC50 COX-2
T2 sequence (P79208 17-603): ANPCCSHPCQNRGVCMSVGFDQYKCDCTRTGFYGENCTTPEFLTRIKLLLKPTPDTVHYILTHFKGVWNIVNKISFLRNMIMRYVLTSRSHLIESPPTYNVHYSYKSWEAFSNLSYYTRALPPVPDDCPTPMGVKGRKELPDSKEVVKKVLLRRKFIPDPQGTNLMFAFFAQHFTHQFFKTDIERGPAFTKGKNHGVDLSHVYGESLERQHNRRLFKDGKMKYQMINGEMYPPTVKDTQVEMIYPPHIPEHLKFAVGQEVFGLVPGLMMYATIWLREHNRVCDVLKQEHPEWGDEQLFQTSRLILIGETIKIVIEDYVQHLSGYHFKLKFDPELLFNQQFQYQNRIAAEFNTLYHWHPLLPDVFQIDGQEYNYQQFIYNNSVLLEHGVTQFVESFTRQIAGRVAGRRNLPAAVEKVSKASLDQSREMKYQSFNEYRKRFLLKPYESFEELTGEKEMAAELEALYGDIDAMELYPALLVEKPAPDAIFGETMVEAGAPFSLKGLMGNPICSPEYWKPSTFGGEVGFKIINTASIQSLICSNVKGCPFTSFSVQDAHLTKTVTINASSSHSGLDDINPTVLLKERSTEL

Tolerance study = assay type: in vivo; settings: daily oral gavage for 20 days; no deaths or significant weight loss

Compound: CCCCCC[C@@H]([C@@H](C)O)n1cnc2c(N)ncnc21 (racemic) [EHNA]
- inhibition of cGMP PDE activity in HT-29 lysate [1]: less than 12%
- effect on colon tumor cell growth ([2]; HT-29, SW480, HCT116): only MY5445 was found to inhibit colon tumor cell growth

Compound: O=C(O)C1CCN(c2nc(NCc3ccc4c(c3)OCO4)c3cc(Cl)ccc3n2)CC1 [E4021]
- increase in intracellular cGMP levels [3]: unable to induce a significant increase

- IC50 [4]: 24 µM
Compound: COc1ccc2c(c1)c(CC(=O)O)c(C)n2C(=O)c1ccc(Cl)cc1 [Indomethacin, indomethacin]

- IC50 [2]: 8 to 18 µM
Compound: Clc1cccc(Nc2nnc(-c3ccccc3)c3ccccc23)c1 [MY5445, 1-(3-chloroanilino)-4-phenylphthalazine]
- fold greater potency for tumor cGMP PDE compared to normal tissue [5]: more than 10 fold
- expression of cyclinD1 and survivin [6]: significant reduction
- effect on cAMP hydrolysis [7]: without substantially affecting cAMP hydrolysis
- Tcf/Lef-mediated transcription [8]: significant reduction

Compound: CS(=O)(=O)c1ccc(C2=C(c3ccccc3)C(=O)OC2)cc1 [Rofecoxib, rofecoxib]
- IC50 [4]: > 300 µM

Compound: CSc1ccc(/C=C2/C(C)=C(CC(=O)O)c3cc(F)ccc32)cc1 [Sulindac sulfide, sulindac sulfide]
- cAMP hydrolysis by PDE2 (recombinant PDE2): did not significantly inhibit
- cAMP hydrolysis by PDE3 (recombinant PDE3): did not significantly inhibit
- expression of cyclinD1 and survivin [6]: significant reduction
- effect on cAMP hydrolysis [7]: appreciably higher concentrations were necessary
- cGMP PDE inhibition in FHC lysate (cGMP PDE in FHC lysates): reduced sensitivity
- Tcf/Lef-mediated transcription [8]: significant reduction
- IC50 [4]: 19.7 µM
- IC50 [2]: 73 to 85 µM
- IC50 (HT-29 cells): 33.9 µM
- concentration at 6 h [9]: 36.7 ± 10.2 µM

- IC50 [4]: 95.9 µM
- concentration at 6 h [9]: 8.9 ± 1.2 µM
Compound: CC1=C(CC(=O)O)c2cc(F)ccc2/C1=C\c1ccc(S(C)(=O)=O)cc1 [Sulindac sulfone, sulindac sulfone]

Compound: CC1=C(CC(=O)O)c2cc(F)ccc2/C1=C\c1ccc([S+](C)[O-])cc1 (stereo not shown) [Sulindac sulfoxide, sulindac]
- IC50 (Purified ovine COX-1): > 300 µM
- reduction of tumor growth ([10]; end of treatment, vs vehicle): approximately 55%
- effect on body weight ([10]; not shown): without affecting body weight
- IC50 (Purified ovine COX-2): > 300 µM
- maximum tolerated dosage (Tolerance study): approximately 50 mg/kg
- IC50 [4]: 120 µM
- IC50 (HT-29 cells): 224 µM
- plasma level ([9]; 6 hours following a single oral dose of sulindac at 50 mg/kg): 23.1 ± 5.5 µM

Compound: CC(=O)Oc1ccccc1C(=O)O [aspirin]
- effect on cGMP PDE activity [4]: did not affect cGMP PDE activity
- HT-29 growth inhibition [2]: low potency

Compound: Cc1ccc(-c2cc(C(F)(F)F)nn2-c2ccc(S(N)(=O)=O)cc2)cc1 [celecoxib]
- effect on cGMP PDE activity [4]: inhibited cGMP PDE
- HT-29 growth inhibition [2]: did inhibit tumor cell growth

Compound: C=C[C@@]1(C)CC(=O)[C@]2(O)[C@@]3(C)[C@@H](O)CCC(C)(C)[C@@H]3[C@H](O)[C@H](OC(C)=O)[C@@]2(C)O1 [forskolin]
- effect on growth ([2]; HT-29, SW480, HCT116, 72 hours, concentrations up to 100 μM): did not significantly affect growth

Compound: Cc1[nH]c(=O)c(C#N)cc1-c1ccncc1 [milrinone]
- inhibition of cGMP PDE activity in HT-29 lysate [1]: 31%
- effect on colon tumor cell growth ([2]; HT-29, SW480, HCT116): only MY5445 was found to inhibit colon tumor cell growth

Compound: CCCCC1C(=O)N(c2ccccc2)N(c2ccccc2)C1=O [phenylbutazone]
- effect on cGMP PDE activity [4]: did not affect cGMP PDE activity
- HT-29 growth inhibition [2]: low potency

Compound: CN1C(C(=O)Nc2ccccn2)=C(O)c2ccccc2S1(=O)=O [piroxicam]
- effect on cGMP PDE activity [4]: did not affect cGMP PDE activity
- HT-29 growth inhibition [2]: low potency

Compound: COc1ccc(C2CNC(=O)C2)cc1OC1CCCC1 (stereo not shown) [rolipram]
- effect on colon tumor cell growth ([2]; HT-29, SW480, HCT116): only MY5445 was found to inhibit colon tumor cell growth

Compound: CCCc1nn(C)c2c(=O)[nH]c(-c3cc(S(=O)(=O)N4CCN(C)CC4)ccc3OCC)nc12 [sildenafil]
- inhibition of cGMP PDE activity in HT-29 lysate [1]: 42%
- effect on colon tumor cell growth ([2]; HT-29, SW480, HCT116): did not affect colon tumor cell growth

Compound: CN1CC(=O)N2[C@H](c3ccc4c(c3)OCO4)c3[nH]c4ccccc4c3C[C@@H]2C1=O [tadalafil]
- effect on colon tumor cell growth ([2]; HT-29, SW480, HCT116): did not affect colon tumor cell growth

Compound: CCOC(=O)C1=C[C@]2(CC)CCCN3CCc4c(n1c1ccccc41)[C@@H]32 [vinpocetine]
- effect on colon tumor cell growth ([2]; HT-29, SW480, HCT116): only MY5445 was found to inhibit colon tumor cell growth
